Results: ChEMBL document CHEMBL1136577, “Synthesis of 6-formyl-pyridine-2-carboxylate derivatives and their telomerase inhibitory activities” (Bioorg Med Chem Lett, 2003)

Experiments:
[1] = molecular target: Telomerase reverse transcriptase (Homo sapiens, UniProt O14746); test: In vitro inhibitory activity of compound against telomerase
In short: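 Telomerase activity was measured by TRAP assay. Extension products were resolved on 10% nondenaturing polyacrylamide gel, stained with SYBR Green, and band intensity quantified by image analysis. IC50 was derived from the reduction in product signal.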

[2] = test system: A549; test: In vitro antiproliferative activity of compound against […] (human lung caner ) cell line was determined by SRB assay; format: functional, cell-based
In short: (§1)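 Cells grown for 3 days with compound, then growth read by sulforhodamine B (SRB) staining. IC50 taken as the dose giving 50% growth inhibition of the cultured cells.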

[3] = test system: CAKI-2; test: In vitro antiproliferative activity of compound against Caki-2 (human renal caner ) cell line was determined by SRB assay; format: functional, cell-based; in short: as §1
[4] = test system: HEC-1B cell line; test: In vitro antiproliferative activity of compound against HEC-1-B (human endometrical caner ) cell line was determined by SRB assay; format: functional, cell-based; in short: as §1
[5] = test system: HL-60; test: In vitro antiproliferative activity of compound against HL-60 (human assay; format: functional, cell-based; in short: as §1
[6] = test system: HT-29; test: In vitro antiproliferative activity of compound against HT-29 (human colon caner ) cell line aws determined by SRB assay; format: functional, cell-based
In short: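 Human tumour cell lines exposed to compound for 3 days, with growth measured by sulforhodamine B (SRB) staining. IC50 is the concentration that inhibits growth of 50% of the cultured cells.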

Telomerase reverse transcriptase, sequence (O14746 whole entry): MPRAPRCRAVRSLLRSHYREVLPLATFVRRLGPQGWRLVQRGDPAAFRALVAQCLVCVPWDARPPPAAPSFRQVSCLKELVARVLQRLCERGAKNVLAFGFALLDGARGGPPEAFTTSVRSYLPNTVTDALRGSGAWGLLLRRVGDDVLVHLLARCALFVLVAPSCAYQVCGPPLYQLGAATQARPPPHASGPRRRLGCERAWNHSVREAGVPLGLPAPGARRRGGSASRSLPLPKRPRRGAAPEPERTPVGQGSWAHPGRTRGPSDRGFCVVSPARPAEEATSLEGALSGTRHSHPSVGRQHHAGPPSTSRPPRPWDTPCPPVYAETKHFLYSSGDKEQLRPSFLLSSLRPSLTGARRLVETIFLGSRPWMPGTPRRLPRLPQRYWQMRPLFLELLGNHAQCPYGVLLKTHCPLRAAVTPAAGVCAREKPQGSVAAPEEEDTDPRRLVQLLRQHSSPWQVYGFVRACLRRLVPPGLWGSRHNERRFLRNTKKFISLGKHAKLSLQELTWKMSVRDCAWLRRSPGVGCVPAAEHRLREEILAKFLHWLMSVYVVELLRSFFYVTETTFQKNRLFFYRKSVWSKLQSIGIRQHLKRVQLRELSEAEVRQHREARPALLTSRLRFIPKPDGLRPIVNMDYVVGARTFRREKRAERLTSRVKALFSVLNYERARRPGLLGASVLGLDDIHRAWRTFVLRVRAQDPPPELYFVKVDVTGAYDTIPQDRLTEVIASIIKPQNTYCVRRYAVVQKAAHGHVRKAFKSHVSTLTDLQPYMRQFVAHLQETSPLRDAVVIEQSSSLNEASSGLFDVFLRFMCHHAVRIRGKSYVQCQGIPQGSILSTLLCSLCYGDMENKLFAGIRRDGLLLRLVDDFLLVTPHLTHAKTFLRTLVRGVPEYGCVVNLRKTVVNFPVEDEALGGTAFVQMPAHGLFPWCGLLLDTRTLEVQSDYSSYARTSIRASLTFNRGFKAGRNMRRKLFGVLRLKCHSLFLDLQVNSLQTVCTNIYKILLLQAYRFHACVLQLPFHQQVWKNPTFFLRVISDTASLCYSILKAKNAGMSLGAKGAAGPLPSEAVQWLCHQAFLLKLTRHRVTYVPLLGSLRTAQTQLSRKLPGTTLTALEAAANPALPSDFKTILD

In the case of O=Cc1cccc(C(=O)Sc2cccc(Cl)c2)n1, the IC50 [1] is reported as 79 µM.

For COc1ccccc1SC(=O)c1cccc(C=O)n1, the IC50 [1] was greater than 100 µM.

Work on O=Cc1cccc(C(=O)Sc2ccc(Br)cc2)n1 yielded an IC50 [1] of 56 µM.

In the case of CC(=O)Nc1ccc(SC(=O)c2cccc(C=O)n2)cc1, the IC50 [1] is reported as greater than 100 µM.

With O=Cc1cccc(C(=O)Sc2ccc(Cl)cc2)n1 the IC50 [1] was 33 µM.

COc1ccc(SC(=O)c2cccc(C=O)n2)cc1 was tested, and the IC50 [1] was 91 µM.

O=Cc1cccc(C(=O)Sc2ccc(F)c(F)c2)n1 was tested, and the IC50 [1] was 69 µM.

O=Cc1cccc(C(=O)Oc2ccc(Cl)c(Cl)c2)n1 showed an IC50 [1] greater than 100 µM.

Compound COc1cccc(SC(=O)c2cccc(C=O)n2)c1 has an IC50 [1] of 76 µM.

O=Cc1cccc(C(=O)Sc2ccc(Cl)c(Cl)c2)n1 was tested, and the IC50 [2] was 56.9 µM, the IC50 [3] was greater than 300 µM and the IC50 [4] was 56.4 µM. The IC50 [5] was 13 µM and the IC50 [1] was 24 µM.

Cc1ccccc1SC(=O)c1cccc(C=O)n1 showed an IC50 [1] greater than 100 µM.

Work on O=Cc1cccc(C(=O)Sc2cc(Cl)ccc2Cl)n1 yielded an IC50 [1] of 68 µM.

O=Cc1cccc(C(=O)Sc2cc(Cl)cc(Cl)c2)n1 was tested, and the IC50 [1] was 64 µM.

Cc1cccc(SC(=O)c2cccc(C=O)n2)c1 gave an IC50 [1] of 76 µM.

Cc1ccc(SC(=O)c2cccc(C=O)n2)cc1 was tested, and the IC50 [1] was greater than 100 µM.

With N#Cc1ccc(C=O)nc1SCc1c(Cl)cccc1Cl the IC50 [2] was greater than 300 µM, the IC50 [3] was greater than 300 µM and the IC50 [4] was 175 µM. The IC50 [5] was 26.7 µM and the IC50 [1] was 77 µM.

O=Cc1cccc(C(=O)Sc2ccc([N+](=O)[O-])cc2)n1 was tested, and the IC50 [1] was 75 µM.

With O=Cc1cccc(C(=O)Sc2ccccc2Cl)n1 the IC50 [1] was 84 µM.

Compound O=Cc1cccc(C(=O)Sc2ccc(F)cc2)n1 has an IC50 [1] of 64 µM.

In the case of O=Cc1cccc(C(=O)Sc2c(Cl)cc(Cl)cc2Cl)n1, the IC50 [1] is reported as 50 µM.

For O=Cc1cccc(C(=O)Nc2ccc(Cl)c(Cl)c2)n1, the IC50 [1] was greater than 100 µM.

In the case of O=Cc1cccc(C(=O)Sc2c(Cl)cccc2Cl)n1, the IC50 [1] is reported as 79 µM.

CC[C@@]1(O)C(=O)OCc2c1cc1n(c2=O)Cc2cc3ccccc3nc2-1 [CAMPTOTHECIN] showed an IC50 [2] of 2.53 µM, an IC50 [3] of 3.96 µM and an IC50 [4] of 8.64 µM. For the same compound, the IC50 [5] was 0.066 µM and the IC50 [6] was 1.4 µM.
